# PMC9054024 (Science Advances, 2022)
# Ends that are not written are not given here. * marks the point of attachment. Biotin = O=C1N[C@H]2[C@H](CS[C@H]2CCCCC(=O)*)N1
# T1: β-catenin complexes with E-cadherin (Homo sapiens, UniProt P35222)
# T1 sequence (P35222 2-781 limits assumed): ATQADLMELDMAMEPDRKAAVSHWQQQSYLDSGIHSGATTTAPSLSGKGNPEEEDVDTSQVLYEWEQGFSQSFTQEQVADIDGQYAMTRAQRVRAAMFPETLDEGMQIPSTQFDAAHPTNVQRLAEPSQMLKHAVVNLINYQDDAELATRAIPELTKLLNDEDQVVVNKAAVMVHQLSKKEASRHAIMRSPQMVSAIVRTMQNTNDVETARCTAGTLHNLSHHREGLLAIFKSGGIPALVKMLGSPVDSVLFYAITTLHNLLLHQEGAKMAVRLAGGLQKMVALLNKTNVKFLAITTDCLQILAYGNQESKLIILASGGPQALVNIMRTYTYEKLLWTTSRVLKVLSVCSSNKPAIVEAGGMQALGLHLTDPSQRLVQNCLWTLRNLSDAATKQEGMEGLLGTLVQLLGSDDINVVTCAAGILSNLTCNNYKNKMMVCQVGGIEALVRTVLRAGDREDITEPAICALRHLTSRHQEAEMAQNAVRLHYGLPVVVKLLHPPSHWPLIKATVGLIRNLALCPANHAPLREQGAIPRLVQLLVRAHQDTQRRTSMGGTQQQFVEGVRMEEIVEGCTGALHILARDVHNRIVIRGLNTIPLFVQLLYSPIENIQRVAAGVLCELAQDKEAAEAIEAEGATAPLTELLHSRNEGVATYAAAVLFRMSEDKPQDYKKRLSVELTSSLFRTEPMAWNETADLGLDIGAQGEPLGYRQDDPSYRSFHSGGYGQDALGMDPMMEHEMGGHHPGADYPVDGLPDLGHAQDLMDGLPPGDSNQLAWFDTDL
# T1 sequence (P12830 155-882 partner): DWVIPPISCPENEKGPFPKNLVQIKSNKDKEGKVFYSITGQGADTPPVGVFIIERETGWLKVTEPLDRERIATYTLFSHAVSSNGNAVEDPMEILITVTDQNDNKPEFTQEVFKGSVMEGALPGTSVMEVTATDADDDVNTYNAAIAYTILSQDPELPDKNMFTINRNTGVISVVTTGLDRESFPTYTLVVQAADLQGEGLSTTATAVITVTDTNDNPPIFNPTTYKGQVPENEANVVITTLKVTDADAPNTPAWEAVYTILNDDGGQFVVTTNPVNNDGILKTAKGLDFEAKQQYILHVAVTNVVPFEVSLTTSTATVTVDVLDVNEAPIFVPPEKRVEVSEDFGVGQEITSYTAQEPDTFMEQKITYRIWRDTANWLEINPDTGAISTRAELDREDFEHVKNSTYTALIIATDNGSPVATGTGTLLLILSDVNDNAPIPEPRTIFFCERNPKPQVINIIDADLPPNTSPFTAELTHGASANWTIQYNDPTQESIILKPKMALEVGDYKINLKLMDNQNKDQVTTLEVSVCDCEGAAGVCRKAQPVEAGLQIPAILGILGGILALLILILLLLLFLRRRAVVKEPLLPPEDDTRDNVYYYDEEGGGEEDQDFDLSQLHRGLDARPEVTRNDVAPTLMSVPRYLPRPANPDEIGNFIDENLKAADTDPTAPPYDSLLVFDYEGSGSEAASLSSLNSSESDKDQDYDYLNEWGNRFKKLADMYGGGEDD
# T2: β-catenin/BCL9 complexes (Homo sapiens, UniProt P35222)
# T2 sequence (P35222 2-781 limits assumed): T1 sequence (P35222 2-781 limits assumed)
# T3: full-length recombinant β-catenin (1 to 781 amino acids, 88 kDa) (human, UniProt P35222 1-781)
# T3 sequence: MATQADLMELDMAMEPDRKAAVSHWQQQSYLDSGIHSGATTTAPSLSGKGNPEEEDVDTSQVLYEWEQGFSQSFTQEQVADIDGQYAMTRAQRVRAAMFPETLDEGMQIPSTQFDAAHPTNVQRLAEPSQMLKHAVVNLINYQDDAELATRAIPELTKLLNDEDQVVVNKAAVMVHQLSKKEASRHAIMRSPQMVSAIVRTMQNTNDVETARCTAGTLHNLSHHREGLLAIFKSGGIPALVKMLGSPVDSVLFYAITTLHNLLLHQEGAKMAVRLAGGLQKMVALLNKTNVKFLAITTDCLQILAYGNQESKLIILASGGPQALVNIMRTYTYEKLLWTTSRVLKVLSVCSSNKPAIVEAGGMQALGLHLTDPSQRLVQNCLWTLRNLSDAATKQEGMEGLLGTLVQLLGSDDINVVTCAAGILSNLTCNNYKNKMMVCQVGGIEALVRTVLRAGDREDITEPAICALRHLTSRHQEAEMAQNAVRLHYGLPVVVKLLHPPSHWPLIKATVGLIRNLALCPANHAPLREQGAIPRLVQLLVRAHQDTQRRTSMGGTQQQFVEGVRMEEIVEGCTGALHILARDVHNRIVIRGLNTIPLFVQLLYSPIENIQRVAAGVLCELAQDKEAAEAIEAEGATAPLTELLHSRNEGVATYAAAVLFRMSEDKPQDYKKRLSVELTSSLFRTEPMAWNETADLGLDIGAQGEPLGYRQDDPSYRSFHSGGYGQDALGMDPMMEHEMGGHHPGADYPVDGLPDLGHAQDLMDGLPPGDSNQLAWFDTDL
# Tests used:
# AXIN2, CD44, PARP, ABC = assay: Immunoblots of β-catenin–dependent cell lines Colo320 and HCT116; format: cell-based, human; settings: Colo320 and HCT116, 24 and 48 hours
# How it was run: (§1)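 HCT116 (McCoy's), Colo320 (RPMI 1640) and RKO (DMEM) were grown with 10% FBS at 37°C, 5% CO2, with DMSO as vehicle. Membranes were probed overnight at 4°C with primary antibodies in blocking buffer, then HRP secondary, and detected by chemiluminescence. Densitometry was normalized to actin.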
# Colo320 and HCT116 cells = assay: Proliferation assay, β-catenin–dependent cell lines; format: cell-based, human; settings: 5, 10, or 20 μM; 24, 48, 72, and 96 hours
# How it was run: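 Colo320, HCT116 and RKO cells were seeded in triplicate at 3000 cells/well and treated with DMSO vehicle or 5, 10 or 20 μM compound. Proliferation was measured by CellTiter-Glo 2.0 luminescence, relative to the respective baseline readings.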
# [1] = target: T1, β-catenin complexes with E-cadherin; assay: β-catenin Co-IP assay in DLD-1 cells; format: cell-based
# How it was run: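 DLD-1 cells treated 16 h with DMSO vehicle or 1, 10 or 20 μM compound, then lysed in whole-cell lysis buffer. 800 μg extract incubated with 3.5 μg anti-β-catenin, with normal rabbit IgG as negative control. Protein G magnetic beads added for 1 h at 4°C, washed four times (150 mM NaCl) and eluted in reducing buffer. 2% input included. Immunoblotting used chemiluminescence and actin-normalised densitometry.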
# β-catenin/BCL9 complexes = target: T2, β-catenin/BCL9 complexes; assay: BCL9 Co-IP assay in Colo320 and HCT116 cells; format: cell-based; settings: Colo320 and HCT116, 16 hours
# How it was run: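 Colo320 and HCT116 cells (with 4T1) were treated for 16 h with DMSO vehicle or 1, 10 or 20 μM compound. Nuclei were isolated and digested with hypotonic and digestion buffers, and nuclear protein was quantified by Bradford. 800 μg nuclear extract was immunoprecipitated overnight at 4°C with 3.5 μg anti-BCL9, with normal rabbit IgG as negative control, then immunoblotted.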
# [2] = system: Wnt transcriptional activity; assay: Dual-luciferase Wnt reporter assay in Colo320 and HCT116 cells; format: cell-based, human; settings: 16 hours, versus vehicle
# How it was run: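 Stable reporter cells came from lentiviral transduction: firefly luciferase under a 7XTCF promoter and Renilla luciferase under an EF1alpha promoter. 30,000 cells/well were treated 16 h with DMSO vehicle or increasing compound concentrations. Firefly and Renilla signals were read by Dual-Glo, in triplicate.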
# [3] = system: Wnt target genes AXIN2 and CD44; assay: RT-qPCR of Wnt target genes in Colo320 and HCT116 cells; format: cell-based, human; settings: 10 or 20 μM for 6, 24, and 48 hours
# How it was run: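 Colo320 and HCT116 cells treated with DMSO vehicle or 10 or 20 μM compound for 6, 24 and 48 h. Total RNA isolated with TRIzol, reverse-transcribed, and SYBR Green qPCR run. Expression normalised to B2M and PMM1 or GAPDH by the ΔΔCT method.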
# AXIN2, CD44, PARP = assay: Immunoblots of β-catenin–independent cell line RKO; format: cell-based, human; settings: RKO cells
# How it was run: as §1
# HCT116 and Colo320 cells = assay: Viability assay; format: cell-based, human; settings: 48 hours; for cell viability compared to vehicle controls: 20 μM; for effect of addition of cholesterol on viability: 20 μM compound ± cholesterol 20 μM
# How it was run: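 HCT116 and Colo320 cells were treated 48 h with the indicated agents at 20 μM, including water-soluble cholesterol, alone or combined. Viability was measured by CellTiter-Glo luminescence in triplicate and expressed relative to vehicle-treated cells.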
# HCT116 cells = assay: Fluorescent staining of lipids and cholesterol in HCT116 cells; format: cell-based, human; settings: treated for 24 and 48 hours
# How it was run: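 HCT116 cells in glass-bottomed dishes treated with vehicle or 20 μM compound for 4, 8, 24 and 48 h. Fixed in 4% paraformaldehyde, stained with 2 μM BODIPY 493/503 for 15 min plus DAPI (1 μg/ml). Cholesterol stained with a filipin III kit. For localisation at 48 h, filipin was combined with anti-SERCA-ATPase (ER) or LipidSpot (lipid droplets). Imaged with a ×40 dry objective.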
# [4] = target: human CTNNB1 region 141-305 (short protein) (human) (UniProt P35222); assay: ITC
# [5] = target: T3, full-length recombinant β-catenin (1 to …); assay: AlphaScreen or HTRF
molecule,measurement,setting,value
O=C(Nc1ccccc1Oc1nc2ccccc2n2cnnc12)c1cccs1 [C-2],PARP cleavage,"AXIN2, CD44, PARP, ABC",increased the cleavage of poly(adenosine diphosphate–ribose) polymerase (PARP)
same,abundance of active β-catenin (ABC),"AXIN2, CD44, PARP, ABC",decreased abundance of “active” dephosphorylated β-catenin
same,protein expression of AXIN2 and CD44,"AXIN2, CD44, PARP, ABC",significantly decreased the protein expression of AXIN2 and CD44
same,proliferation,Colo320 and HCT116 cells,significantly reduced the proliferation
same,disruption of β-catenin complexes with E-cadherin,[1],Neither compound disrupted the ability of β-catenin to form complexes with E-cadherin
same,concentration inhibiting β-catenin/BCL9 complexes in Co-IP,β-catenin/BCL9 complexes,1 µM
same,inhibition of Wnt signaling (firefly/renilla luciferase ratio),[2],significantly inhibited Wnt signaling
same,expression of AXIN2 and CD44 mRNAs,[3],significantly inhibited the expression of AXIN2 and CD44 mRNAs
same,PARP cleavage,"AXIN2, CD44, PARP",minor PARP cleavage at 10 and 20 μM
same,expression of AXIN2 or CD44 protein,"AXIN2, CD44, PARP",did not affect their expression of AXIN2 or CD44 protein
COc1ccc(C)cc1CN1CCC(c2cc3ncccc3cn2)CC1 [C-3],concentration inhibiting β-catenin/BCL9 complexes in Co-IP,β-catenin/BCL9 complexes,20 µM
"O=C1[C@H](Cc2ccc(O)cc2)N2C(=O)CCN(C(=O)NCc3ccccc3)[C@H]2CN1Cc1cccc2ccccc12 [ICG-001, reference compound]",inhibition of Wnt signaling (firefly/renilla luciferase ratio),[2],significantly inhibited Wnt signaling
same,cell viability compared to vehicle controls,HCT116 and Colo320 cells,significantly reduced cell viability
CCN(CC)CCO[C@H]1CC[C@@]2(C)C(=CC[C@@H]3[C@@H]2CC[C@]2(C)C(=O)CC[C@@H]32)C1.Cl [U-18666A],intracellular lipids (BODIPY),HCT116 cells,substantial intracellular lipid accumulation
CC(C)c1cc(C(C)C)c(CC(=O)NS(=O)(=O)Oc2c(C(C)C)cccc2C(C)C)c(C(C)C)c1 [avasimibe],effect of addition of cholesterol on viability,HCT116 and Colo320 cells,did not affect the viability
same,cell viability compared to vehicle controls,HCT116 and Colo320 cells,significantly reduced cell viability
CC[C@H](C)C(=O)O[C@H]1C[C@@H](C)C=C2C=C[C@H](C)[C@H](CC[C@@H]3C[C@@H](O)CC(=O)O3)[C@H]21 [lovastatin],effect of addition of cholesterol on viability,HCT116 and Colo320 cells,did not affect the viability
same,cell viability compared to vehicle controls,HCT116 and Colo320 cells,significantly reduced cell viability
nonbiotinylated BCL9-HD2 peptide,Kd,[4],2740 nM
Biotin-LSQEQLEHRERSLQTLRDIQRM [N-terminal biotinylated BCL9-HD2 peptide],binding result,[5],binds
